These results are taken from ChEMBL document CHEMBL4334459, “Identification of α-Mangostin as a Potential Inhibitor of Microtubule Affinity Regulating Kinase 4” (J Nat Prod, 2019).

The target of data set [1] is T1, MAP/microtubule affinity-regulating kinase 4 (Homo sapiens) (UniProt Q96L34).
T1 sequence (whole entry): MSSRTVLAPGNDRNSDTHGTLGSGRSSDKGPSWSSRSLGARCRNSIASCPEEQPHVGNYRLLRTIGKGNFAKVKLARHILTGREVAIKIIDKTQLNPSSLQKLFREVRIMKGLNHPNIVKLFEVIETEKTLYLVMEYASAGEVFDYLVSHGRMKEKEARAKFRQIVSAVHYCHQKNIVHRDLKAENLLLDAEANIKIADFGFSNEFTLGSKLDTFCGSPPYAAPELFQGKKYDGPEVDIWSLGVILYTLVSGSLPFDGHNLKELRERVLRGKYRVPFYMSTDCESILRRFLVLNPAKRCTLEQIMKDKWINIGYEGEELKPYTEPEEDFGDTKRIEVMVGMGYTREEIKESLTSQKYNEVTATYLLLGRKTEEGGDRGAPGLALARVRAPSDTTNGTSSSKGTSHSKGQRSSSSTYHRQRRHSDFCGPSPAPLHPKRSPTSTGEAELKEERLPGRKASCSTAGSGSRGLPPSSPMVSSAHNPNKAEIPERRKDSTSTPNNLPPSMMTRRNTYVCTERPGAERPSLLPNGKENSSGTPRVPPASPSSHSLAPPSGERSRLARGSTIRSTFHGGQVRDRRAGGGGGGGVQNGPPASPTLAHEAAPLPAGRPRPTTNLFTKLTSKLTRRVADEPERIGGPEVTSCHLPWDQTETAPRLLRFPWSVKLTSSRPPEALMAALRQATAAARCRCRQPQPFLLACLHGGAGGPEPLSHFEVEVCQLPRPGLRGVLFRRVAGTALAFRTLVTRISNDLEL
Briefly: Inhibition of recombinant human MARK4 at 10 uM incubated for 2 hrs by [gamma32P]ATP assay. The gist of the method:
(§1)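 Recombinant human MARK4 was incubated 2 h at 37 °C with 1 mM cold ATP plus [γ-32P]ATP (222 TBq mmol−1), with or without compound. Released 32Pi was separated from ATP by TLC, and spots were quantified as % ATP hydrolysis relative to a 100 nM enzyme positive control. Screening was at a single 10 μM; dose-response used 0.5−10 μM.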

The target in data set [2] is T1, MAP/microtubule affinity-regulating kinase 4 (Homo sapiens). The experiment in a line: (§2) Inhibition of recombinant human MARK4 incubated for 2 hrs by [gamma32P]ATP assay. A digest of the protocol:
as §1

Data set [3] deals with T2, MAP/microtubule affinity-regulating kinase 4 (Homo sapiens, UniProt Q96L34).
T2 sequence (Q96L34 whole entry): T1 sequence (whole entry)
Described as §2. The gist of the method: as §1

The target in data set [4] is T1, MAP/microtubule affinity-regulating kinase 4 (Homo sapiens). The experiment in a line: Inhibition of MARK4 in human SH-SY5Y cells assessed as reduction in tau phosphorylation at IC50 after 24 hrs by flow cytometric analysis. In kind it is cell-based. The gist of the method: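 SH-SY5Y cells were grown in 1:1 EMEM/F12 with 10% FBS and incubated with IC50 compound. After 24 h, about 1 × 10^6 cells were collected, fixed, and stained with anti-tau primary antibody for 2−3 h at 25 °C. Phospho-tau signal was read by flow cytometry against untreated cells.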
For orientation: A flow cytometer gives signals particle by particle.

The target is the same in data set [5]. Briefly: Binding affinity to recombinant human MARK 4 by fluorescence based Stem-Volme plot analysis. A digest of the protocol:
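Intrinsic fluorescence of recombinant MARK4 (10 μM) was titrated with increasing ligand, using excitation at 280 nm and emission recorded from 300−400 nm. Quenching was fitted to a modified Stern−Volmer equation, log(Fo−F)/F = log Ka + n log[L]. Ka came from the intercept and n from the slope. Three independent triplicate titrations were averaged.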

The subject of data set [6] is MCF7. The experiment in a line: Antiproliferative activity against human MCF7 cells assessed as reduction in cell viability after 48 hrs by MTT assay. Type of data set: functional, cell-based. The following applies: MCF7, 48 h. A digest of the protocol: (§3)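 Cells plated at 9000−10 000 cells/well, grown 24 h, then exposed to 0−50 μM compound for 48 h at 37 °C in 5% CO2, followed by a standard MTT read-out. HEK-293, MCF-7 and HepG2 were kept in DMEM with 10% heat-inactivated FBS and 1% penicillin−streptomycin. Viability is expressed as % of control, mean ± SD, n = 3. Paclitaxel served as positive control.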

For data set [7], the system named is HepG2. Briefly: Antiproliferative activity against human HepG2 cells assessed as reduction in cell viability after 48 hrs by MTT assay. Type of data set: functional, cell-based. The following applies: HepG2, 48 h. The gist of the method:
as §3
A general note: Tetrazolium dyes change colour on reduction, which living cells bring about.

The subject of the next data set is HEK293. The experiment in a line: Cytotoxicity against human HEK293 cells assessed as reduction in cell viability upto 50 uM after 48 hrs by MTT assay. The following applies: hek293, 48 h. In kind it is cell-based. A digest of the protocol: as §3
Data set [8] has as its system MCF7. The experiment in a line: Induction of apoptosis in human MCF7 cells assessed as viable cells at IC50 after 24 hrs by annexin V-FITC/propidium iodide staining based Flow cytometric analysis (reference value: 99.99%). Type of data set: functional.
The test system of data set [9] is MCF7. Briefly: Induction of apoptosis in human MCF7 cells assessed as apoptotic cells at IC50 after 24 hrs by annexin V-FITC/propidium iodide staining based Flow cytometric analysis (reference value: 0.01%). In kind it is functional.
Data set [10] relates to HepG2. Briefly: Induction of apoptosis in human HepG2 cells assessed as viable cells at IC50 after 24 hrs by annexin V-FITC/propidium iodide staining based Flow cytometric analysis (reference value: 97.32%). In kind it is functional.
Data set [11] deals with HepG2. Briefly: Induction of apoptosis in human HepG2 cells assessed as apoptotic cells at IC50 after 24 hrs by annexin V-FITC/propidium iodide staining based Flow cytometric analysis (reference value: 2.68%). In kind it is functional.
Data set [12] concerns MCF7. The experiment in a line: Induction of cell cycle arrest in human MCF7 cells assessed as accumulation at G0/G1 phase at IC50 after 24 hrs by propidium iodide staining based Flow cytometric analysis (reference value: 65%). In kind it is functional.
Data set [13] concerns MCF7. The experiment in a line: Induction of cell cycle arrest in human MCF7 cells assessed as accumulation at S phase at IC50 after 24 hrs by propidium iodide staining based Flow cytometric analysis (reference value: 20%). In kind it is functional.
The test system of data set [14] is MCF7. The experiment in a line: Induction of cell cycle arrest in human MCF7 cells assessed as accumulation at G2 phase at IC50 after 24 hrs by propidium iodide staining based Flow cytometric analysis (reference value: 15%). Type of data set: functional.
The test system of data set [15] is HepG2. The experiment in a line: Induction of cell cycle arrest in human HepG2 cells assessed as accumulation at G0/G1 phase at IC50 after 24 hrs by propidium iodide staining based Flow cytometric analysis (reference value: 60%). In kind it is functional.
Data set [16] relates to HepG2. Briefly: Induction of cell cycle arrest in human HepG2 cells assessed as accumulation at S phase at IC50 after 24 hrs by propidium iodide staining based Flow cytometric analysis (reference value: 25%). Type of data set: functional.
The subject of data set [17] is HepG2. The experiment in a line: Induction of cell cycle arrest in human HepG2 cells assessed as accumulation at S phase at IC50 after 24 hrs by propidium iodide staining based Flow cytometric analysis (reference value: 15%). Type of data set: functional.
The target in data set [18] is T1, MAP/microtubule affinity-regulating kinase 4 (Homo sapiens). The experiment in a line: Inhibition of MARK4 in human MCF7 cells assessed as reduction in ROS level at IC50 after 5 to 6 hrs by DCFDA staining using spectroflourimetric analysis. In kind it is cell-based.
Data set [19] shares this target. Briefly: Inhibition of MARK4 in human HepG2 cells assessed as reduction in ROS level at IC50 after 5 to 6 hrs by DCFDA staining using spectroflourimetric analysis. In kind it is cell-based.
Data set [20] relates to MCF7. Briefly: Inhibition of cell migration in human MCF7 cells at IC50 after 48 hrs by phase contrast inverted microscopic based wound healing assay. Type of data set: functional.

The source made the active and inactive calls. The calls are words filed in the database; no cut-off is given here.

`O=c1oc2c(O)c(O)cc3c(=O)oc4c(O)c(O)cc1c4c23`: the inhibition result in [1] was “Active”.
Take `COc1c(O)cc2oc3cc(O)c(CC=C(C)C)c(O)c3c(=O)c2c1CC=C(C)C` [MANGOSTIN]: the inhibition entry (in [1]; in data set [4]; in [18]; in [19]; with MCF7 [20]) was “Active” in each case. In addition, the inhibition entry in data set [2] was “Dose-dependent effect”. Moreover, the IC50 (usually the concentration needed to halve the response being measured) turned out to be 1.77 µM in data set [3], 9.95 µM in the data set with MCF7 [6] and 18.6 µM with HepG2 [7]. Moreover, the Ka in [5] is 5.2 ×10⁷ /M. In addition, the Activity result is “Non-Toxic” in the data set on HEK293; 74.1% with MCF7 [8]; 25.9% with MCF7 [9]; 80.3% with HepG2 [10]; 19.7% in the data set on HepG2 [11]; 83% with MCF7 [12]. Also, the Activity with MCF7 [13] worked out at 10%; with MCF7 [14], 7%; with HepG2 [15] it was 75%; in the data set on HepG2 [16], 15%; in the data set with HepG2 [17], 10%.
